≈ marks a conversion by molar mass, not a printed value. Calls of active or inactive are those of the source. The calls are words filed in the database; no cut-off is given here.

The values below come from ChEMBL document CHEMBL1687765, “NagZ inactivation prevents and reverts beta-lactam resistance, driven by AmpD and PBP 4 mutations, in Pseudomonas aeruginosa” (2010).

Assay [1] deals with Pseudomonas aeruginosa. Description: Antimicrobial activity against Pseudomonas aeruginosa PAO1 by broth microdilution method in presence of 5 mM NagZ inhibitor PUGNAc. The format is functional. The essentials: (§1)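 Broth microdilution MICs of ceftazidime, aztreonam and piperacillin in 100 μl cation-adjusted Mueller-Hinton broth, with or without NagZ inhibitor PUGNAc at 0.5 mM or 5 mM; measurements in triplicate.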

Assay [2] deals with Pseudomonas aeruginosa. The assay is described as follows: Antimicrobial activity against ampR::lox gene-deficient Pseudomonas aeruginosa PAO1 by Etest method. The format is functional. The gist of the method:
(§2)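 MICs read from Etest strips on Mueller-Hinton agar per manufacturer's instructions; agents ceftazidime, cefepime, aztreonam, piperacillin, piperacillin-tazobactam, imipenem and meropenem.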

Assay [3] has as its system Pseudomonas aeruginosa. Description: Antimicrobial activity against dacB::lox gene-deficient Pseudomonas aeruginosa PAO1 by broth microdilution method in presence of 0.5 mM NagZ inhibitor PUGNAc. The format is functional. The gist of the method:
as §1

Assay [4] deals with Pseudomonas aeruginosa. The assay is described as follows: Antimicrobial activity against nagZ::lox gene-deficient Pseudomonas aeruginosa PAO1 at 1 ug/ml. The format is functional, organism-based. The gist of the method: (§3)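 Population analysis: serial dilutions of overnight MH broth cultures plated on MH agar with 0, 0.5, 1, 2, 4, 8 or 16 μg/ml ceftazidime; colonies counted after 24 h as CFU at each concentration; triplicate, mean ± standard deviation.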

Assay [5] deals with Pseudomonas aeruginosa. Description: Antimicrobial activity against ampD::lox and nagZ::lox gene-deficient Pseudomonas aeruginosa PAO1 by Etest method. The assay is classed as functional. The gist of the method:
as §2

Assay [6] has as its system Pseudomonas aeruginosa. The assay is described as follows: Antimicrobial activity against dacB::lox gene-deficient Pseudomonas aeruginosa PAO1 by broth microdilution method in presence of 5 mM NagZ inhibitor PUGNAc. The assay is classed as functional. The essentials:
as §1

Assay [7] concerns Pseudomonas aeruginosa. Description: Antimicrobial activity against ampD::lox gene-deficient Pseudomonas aeruginosa PAO1 by broth microdilution method in presence of 0.5 mM NagZ inhibitor PUGNAc. The assay is classed as functional. The essentials:
as §1

Assay [8] deals with Pseudomonas aeruginosa. Description: Antimicrobial activity against Pseudomonas aeruginosa PAO1 by Etest method. The format is functional. The gist of the method:
as §2

Assay [9] concerns Pseudomonas aeruginosa. Description: Antimicrobial activity against ampD::lox, ampDh2::lox,ampDh3::lox and nagZ::lox gene-deficient Pseudomonas aeruginosa PAO1 by Etest method. The assay is classed as functional. The gist of the method: as §2
Assay [10] relates to Pseudomonas aeruginosa. The assay is described as follows: Antimicrobial activity against ampD::lox gene-deficient Pseudomonas aeruginosa PAO1 harboring dacB gene by broth microdilution method in presence of 0.5 mM NagZ inhibitor PUGNAc. The format is functional. The gist of the method: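 MICs of ceftazidime, aztreonam and piperacillin determined by broth microdilution in cation-adjusted Mueller-Hinton broth, with 0.5 mM of the N-acetyl-β-glucosaminidase (NagZ) inhibitor PUGNAc added alongside the β-lactam and untreated controls run in parallel; all measurements performed in triplicate.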

The subject of assay [11] is Pseudomonas aeruginosa. The assay is described as follows: Antimicrobial activity against ampD::lox gene-deficient Pseudomonas aeruginosa PAO1 by Etest method. The format is functional. The essentials: as §2
The test system of assay [12] is Pseudomonas aeruginosa. The assay is described as follows: Antimicrobial activity against dacB::lox gene-deficient Pseudomonas aeruginosa PAO1 by Etest method. The assay is classed as functional. The essentials:
as §2

For assay [13], the system named is Pseudomonas aeruginosa. The assay is described as follows: Antimicrobial activity against ampC::lox gene-deficient Pseudomonas aeruginosa PAO1 by Etest method. The format is functional. The gist of the method: as §2
The subject of assay [14] is Pseudomonas aeruginosa. Description: Antimicrobial activity against ampD::lox, ampDh2::lox and ampDh3::lox gene-deficient Pseudomonas aeruginosa PAO1 by Etest method. The assay is classed as functional. The gist of the method:
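Etest strips on Mueller-Hinton agar, read per manufacturer's recommendations; P. aeruginosa PAO1 triple mutant deficient in ampD, ampDh2 and ampDh3 (lox deletions). Agents tested by Etest: ceftazidime, cefepime, aztreonam, piperacillin, piperacillin-tazobactam, imipenem, meropenem.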

In assay [15] the test system is Pseudomonas aeruginosa. Description: Antimicrobial activity against ampD::lox gene-deficient Pseudomonas aeruginosa PAO1 harboring dacB gene by broth microdilution method in presence of 5 mM NagZ inhibitor PUGNAc. The assay is classed as functional. The gist of the method: as §1
Assay [16] concerns Pseudomonas aeruginosa. The assay is described as follows: Antimicrobial activity against ampD::lox gene-deficient Pseudomonas aeruginosa PAO1 by broth microdilution method in presence of 5 mM NagZ inhibitor PUGNAc. The format is functional. The essentials:
as §1

In assay [17] the test system is Pseudomonas aeruginosa. Description: Antimicrobial activity against ampD::lox and nagZ::lox gene-deficient Pseudomonas aeruginosa PAO1 harboring dacB gene by Etest method. The assay is classed as functional. The gist of the method: as §2
The test system of assay [18] is Pseudomonas aeruginosa. The assay is described as follows: Antimicrobial activity against dacB::lox gene-deficient Pseudomonas aeruginosa PAO1 by broth microdilution method. The format is functional. The gist of the method: as §1
For assay [19], the system named is Pseudomonas aeruginosa. The assay is described as follows: Antimicrobial activity against Pseudomonas aeruginosa PAO1 at 1 ug/ml. The assay is classed as functional, organism-based. The gist of the method:
as §3

Assay [20] relates to Pseudomonas aeruginosa. The assay is described as follows: Antimicrobial activity against nagZ::lox gene-deficient Pseudomonas aeruginosa PAO1 by Etest method. The format is functional. The gist of the method:
as §2

Assay [21] deals with Pseudomonas aeruginosa. The assay is described as follows: Antimicrobial activity against Pseudomonas aeruginosa PAO1 by broth microdilution method in presence of 0.5 mM NagZ inhibitor PUGNAc. The format is functional. The gist of the method: as §1
Assay [22] concerns Pseudomonas aeruginosa. Description: Antimicrobial activity against ampD::lox gene-deficient Pseudomonas aeruginosa PAO1 harboring dacB gene by broth microdilution method. The format is functional. The essentials: as §1
The test system of assay [23] is Pseudomonas aeruginosa. The assay is described as follows: Antimicrobial activity against ampD::lox gene-deficient Pseudomonas aeruginosa PAO1 harboring dacB gene by Etest method. The assay is classed as functional. The essentials: as §2
For assay [24], the system named is Pseudomonas aeruginosa. The assay is described as follows: Antimicrobial activity against Pseudomonas aeruginosa PAO1 by broth microdilution method. The format is functional. The gist of the method:
as §1

Assay [25] has as its system Pseudomonas aeruginosa. The assay is described as follows: Antimicrobial activity against ampD::lox gene-deficient Pseudomonas aeruginosa PAO1 by broth microdilution method. The assay is classed as functional. The essentials:
as §1

Consider `CC(C)(O/N=C(\C(=O)N[C@@H]1C(=O)N2C(C(=O)[O-])=C(C[n+]3ccccc3)CS[C@H]12)c1csc(N)n1)C(=O)O` [CEFTAZIDIME], for which the MIC in the assay with Pseudomonas aeruginosa [1] came out at 2 µg/mL; with Pseudomonas aeruginosa [2], 2 µg/mL (≈ 3.66 µM); with Pseudomonas aeruginosa [3] it was 8 µg/mL; in the assay on Pseudomonas aeruginosa [5], 2 µg/mL (≈ 3.66 µM); with Pseudomonas aeruginosa [6], 6 µg/mL; with Pseudomonas aeruginosa [7], 4 µg/mL. In addition, the MIC is 1.5 µg/mL (≈ 2.74 µM) with Pseudomonas aeruginosa [8]; 3 µg/mL (≈ 5.49 µM) with Pseudomonas aeruginosa [9]; 64 µg/mL in the assay on Pseudomonas aeruginosa [10]; 8 µg/mL (≈ 14.6 µM) against Pseudomonas aeruginosa [11]; 24 µg/mL (≈ 43.9 µM) with Pseudomonas aeruginosa [12]; 1 µg/mL (≈ 1.83 µM) with Pseudomonas aeruginosa [13]. The MIC with Pseudomonas aeruginosa [14] was 32 µg/mL (≈ 58.5 µM); in the assay on Pseudomonas aeruginosa [15], 64 µg/mL; in the assay on Pseudomonas aeruginosa [16], 4 µg/mL; in the assay on Pseudomonas aeruginosa [17] it was 4 µg/mL (≈ 7.32 µM); against Pseudomonas aeruginosa [18], 24 µg/mL (≈ 43.9 µM); against Pseudomonas aeruginosa [20], 1 µg/mL (≈ 1.83 µM). Moreover, the MIC in the assay on Pseudomonas aeruginosa [21] came out at 2 µg/mL; against Pseudomonas aeruginosa [22], 96 µg/mL (≈ 176 µM); against Pseudomonas aeruginosa [23] it was 96 µg/mL (≈ 176 µM); with Pseudomonas aeruginosa [24], 2 µg/mL (≈ 3.66 µM); in the assay on Pseudomonas aeruginosa [25], 8 µg/mL (≈ 14.6 µM). Further, the result with Pseudomonas aeruginosa [4] and with Pseudomonas aeruginosa [19] was Active.
Consider `CO/N=C(\C(=O)N[C@@H]1C(=O)N2C(C(=O)[O-])=C(C[N+]3(C)CCCC3)CS[C@H]12)c1csc(N)n1` [CEFEPIME], for which the MIC in the assay with Pseudomonas aeruginosa [2] was determined as 2 µg/mL (≈ 4.16 µM); against Pseudomonas aeruginosa [5], 1.5 µg/mL (≈ 3.12 µM); with Pseudomonas aeruginosa [8], 1.5 µg/mL (≈ 3.12 µM); in the assay with Pseudomonas aeruginosa [9], 3 µg/mL (≈ 6.24 µM); in the assay with Pseudomonas aeruginosa [12], 12 µg/mL (≈ 25 µM); in the assay with Pseudomonas aeruginosa [13], 1 µg/mL (≈ 2.08 µM). For the same compound, the values for the MIC in the assay with Pseudomonas aeruginosa [17], in the assay with Pseudomonas aeruginosa [20] and against Pseudomonas aeruginosa [23] were 3 µg/mL (≈ 6.24 µM), 1.5 µg/mL (≈ 3.12 µM) and 48 µg/mL (≈ 99.9 µM), respectively.
As to `C[C@@H](O)[C@H]1C(=O)N2C(C(=O)O)=C(SCCNC=N)C[C@H]12` [IMIPENEM ANHYDROUS], the MIC against Pseudomonas aeruginosa [2] worked out at 0.5 µg/mL (≈ 1.67 µM); in the assay on Pseudomonas aeruginosa [5], 1 µg/mL (≈ 3.34 µM); with Pseudomonas aeruginosa [8], 2 µg/mL (≈ 6.68 µM); with Pseudomonas aeruginosa [9] it was 1.5 µg/mL (≈ 5.01 µM); in the assay with Pseudomonas aeruginosa [11] it was 2 µg/mL (≈ 6.68 µM); with Pseudomonas aeruginosa [12] it was 2 µg/mL (≈ 6.68 µM). Further, the MIC came to 0.5 µg/mL (≈ 1.67 µM) with Pseudomonas aeruginosa [13]; 2 µg/mL (≈ 6.68 µM) against Pseudomonas aeruginosa [14]; 1 µg/mL (≈ 3.34 µM) with Pseudomonas aeruginosa [17]; 1 µg/mL (≈ 3.34 µM) in the assay on Pseudomonas aeruginosa [20]; 2 µg/mL (≈ 6.68 µM) in the assay with Pseudomonas aeruginosa [23].
